# The entries come from a sample that favours hits as a whole.
# UPR CHOP act – activators of apoptotic arm of unfolded protein response (CHOP). CHO-CHOP luciferase reporter, UPR activation, luminescence; percent of tunicamycin response over DMSO baseline. activation, % at 10 µM. hit rate 0.34% among 330,000. AID 449763;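 active = at 10 µM dose, activation of 40% or more, normalized to positive control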;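 also: 100% = tunicamycin at 10 µg/mL and 0% = DMSO alone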
#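 Test system: CHO-CHOP cells, stable luciferase reporter of PERK-eIF2a-CHOP signalling | Quantity: 500 CHO-CHOP cells per well | Buffer or medium: F12 plus 10% serum | Compound dosing: 10 µM single point, 0.5% DMSO | Schedule: 6 h compound treatment, 37 °C | Signal: Luciferase luminescence | Control set: Tunicamycin high control, DMSO low control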
# CHOP inhibitor – blocks CHOP induction under ER stress; hit rate 3.8% among 220,000; CHO-K1 CHOP-promoter luciferase, tunicamycin-induced, 15-18 h; inhibition, % at 10 µM;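 active = compounds that reduced the stress-induced luciferase reporter signal by more than about 70% of percent inhibition, limit read from the data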;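 also: 0% = tunicamycin plus vehicle and 100% = wells without tunicamycin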
# XBP1 UPR activ – adaptive UPR (XBP1) activation | CHO-XBP1 luciferase reporter, IRE1-XBP1 UPR activation, luminescence; percent of tunicamycin response, DMSO as zero | activation, % at 20 µM | hit rate 0.33% among 330,000;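 active = versus positive control, 20 µM dose yields 30% or more activation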;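 also: 100% = tunicamycin at 10 µg/mL and 0% = DMSO only wells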
#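 Test system: CHO-XBP1 luciferase reporter cells | Buffer or medium: Serum-containing F12 medium, 10% FBS | Schedule: 6 h compound exposure at 37 °C, 5% CO2 | Detection: Steady-Glo luciferase glow luminescence, 10 min after reagent addition | Read-out basis: Activation, % of tunicamycin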
# Bfl-1 A1 inh – inhibitors of the anti-apoptotic protein A1, read as caspase activation; caspase activation, % (concentration not given with the values); MEF A1-2A-BIM cells, Caspase-Glo 3/7 luminescence, 3 h; percent of clofoctol response, vehicle zero; hit rate 0.066% among 330,000; AID 2462;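 active = over half of replicate activation scores above 10%, or exactly half above 10 with the replicate mean above 10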
# Active calls of the source: *; ? = inconclusive; nt = no result shown.
SMILES,UPR CHOP act,CHOP inhibitor,XBP1 UPR activ,Bfl-1 A1 inh
CCC1CCCCN1CCCNC(=O)c1ccc2c(c1)NC(=O)CN2C (stereo not drawn),0.4,nt,-2.5,1.8
Nc1nc(Nc2ccccc2)nc(NCc2ccco2)c1[N+](=O)[O-],1.6,85.9*,4.3,-1.0
OC(c1ccccc1)(c1ccccc1)C1CCN(C(=S)NC2CCCC2)CC1,-0.1,1.7,0.8,0.5
CC(C)(C)c1ccc(C(=O)NN2C(=O)CSC2=S)cc1,1.0,7.0,0.1,-0.2
O=S(=O)(Nc1ccncc1)c1cc(Cl)ccc1Cl,1.6,nt,-4.2,?
C=CCn1c(C)cc(C(=O)COC(=O)CNC(=O)c2ccccc2)c1C,-7.0,87.3*,-7.6,-0.1
CC(=Nc1cccc(C)c1)c1sc2ccccc2c1O,2.5,77.4*,0.7,0.1
O=C(COc1ccccc1)OCc1csc(Nc2ccccc2)n1,-2.0,-9.3,3.2,-0.8
O=S(=O)(c1ccc(Cl)cc1)N1CCN(C(=S)Nc2ccc(F)c(Cl)c2)CC1,-1.0,77.6*,-2.9,2.0
O=C(/C(=N/N=C/c1ccc(O)c(O)c1O)c1ccccc1)c1ccccc1,0.0,72.1*,0.3,-0.6
COc1ccc(/C=N/NC(=O)c2cccc(NC(=O)c3ccc(F)cc3)c2)c(C(=O)O)c1OC,-1.4,-6.0,0.1,1.5
CCc1ccc2c(c1)C(c1ccc([N+](=O)[O-])cc1)=NNC(c1ccc(Br)cc1)=N2,14.8,83.7*,0.0,-0.9
Cc1cccc(OCC(=O)NCC(=O)N/N=C/c2cc(Br)ccc2OCc2ccccc2)c1,0.1,67.2,2.2,-0.4
COc1ccc(O)c(/C=N/NC(=O)c2ccc(CSc3nc(C)cc(C)n3)cc2)c1,-1.7,71.1*,-2.7,-0.7
Oc1ccccc1Oc1c(F)c(F)nc(N2CCCC2)c1F,-0.9,93.5*,3.9,1.3
Cc1ccc(C(=O)n2c(N)nc3ccccc32)cc1,-9.5,74.8*,-5.6,-7.9
CC(C)CC(=O)NC(=S)Nc1cccc(NC(=O)c2ccccc2)c1,-0.7,24.1,-2.4,-0.2
O=C(CCNC(=O)c1ccc(Br)cc1)Nc1cccc(S(=O)(=O)N2CCCCCC2)c1,-0.5,nt,-6.2,-0.8
CCN(CC)S(=O)(=O)c1ccc(-c2nnc(SCC(=O)N3CCOCC3)o2)cc1,-0.3,-13.2,-1.9,0.5
COc1cc(CNC2CCCCCCC2)ccc1OCC(N)=O,1.3,nt,-2.3,0.8
CCOc1ccc(CN(C)C(=O)c2ccc(NC(=O)CC3SC(N4CCCC4)=NC3=O)cc2)cc1 (stereo not drawn),1.9,nt,-4.4,0.9
COc1ccc(C(=O)NCC23C=CC(O2)C2C(=O)N(Cc4ccccc4)C(=O)C23)cc1 (stereo not drawn),-3.1,14.6,-3.8,0.5
COc1cc(NC(=O)c2ccco2)c(OC)cc1NC(=O)CCC(=O)Nc1cc(C)ccc1C,0.8,11.2,-1.9,0.2
Cc1ccc(-c2noc(COc3ccccc3C)n2)cc1,2.8,89.7*,0.0,-2.4
O=C(Nc1ccc(CN2CCOCC2)cc1)c1ccc(-c2ccc(Br)cc2)o1,-1.6,79.7*,-4.4,0.1
SMILES,UPR CHOP act,CHOP inhibitor,XBP1 UPR activ,Bfl-1 A1 inh
Cc1nc2ncnn2c(N2CCN(c3cccc(C(F)(F)F)c3)CC2)c1C,5.6,73.0*,0.7,-0.1
O=C(OCc1csc(Nc2ccccc2)n1)c1ccc(Cl)cc1,-1.4,74.0*,-1.7,0.0
CCOC(=O)C1=C(C)N=C2c3ccccc3C(=O)C2C1c1ccc(Cl)cc1 (stereo not drawn),1.3,87.9*,25.2,-0.1
C=CCN(c1ccccc1OC)S(=O)(=O)c1cccc(C(=O)OCC(=O)c2c[nH]c3ccccc23)c1,2.0,72.7*,0.1,0.1
C=CCN=C1NN=C(c2cc(C)n(CC=C)c2C)CS1,-10.5,92.7*,-6.8,-0.6
O=C(COC(=O)CC12CC3CC(CC(Br)(C3)C1)C2)NC(=O)NCc1ccco1,-1.8,70.8*,-2.8,0.7
CCN1CCN(C(c2cccs2)C(C)NS(=O)(=O)c2ccc(F)cc2)CC1 (stereo not drawn),-0.3,73.3*,-4.0,-0.6
Cc1ccc(NC(=O)C(=O)NC(C)C2COc3ccccc3O2)cc1 (stereo not drawn),2.8,63.6,-1.4,0.2
COc1cc2c(cc1OC)C(c1ccc(-c3ccc(Cl)cc3Cl)o1)=NCC2,-0.9,64.2,2.5,1.2
CCN1C(=O)/C(=C\c2cccn2-c2ccc([N+](=O)[O-])cc2)N(CC)C1=S,-1.1,74.4*,9.8,0.0
CC(C)c1nc(SCC(=O)N2CCN(c3ccccc3)CC2)c2c(=O)n(C)c(=O)n(C)c2n1,2.8,70.2*,0.0,nt
COc1ccc(-c2cc3c(=O)n(CC(=O)NCCCN4CCC(N5CCCCC5)CC4)ncn3n2)cc1,2.2,nt,-5.9,0.4
Cc1sc2ncnc(NCCc3ccc(S(N)(=O)=O)cc3)c2c1C,3.0,73.3*,1.1,0.3
Cc1ccc(-c2nn(-c3ccccc3)cc2/C=N/n2c(-c3ccncc3)n[nH]c2=S)cc1,6.2,89.3*,2.8,-0.2
N#C/C(C(=O)Nc1ccc(Cl)cc1)=C(/S)Nc1ccccc1,3.8,nt,1.1,-5.1
Cc1csc(NC(=O)CSc2nnc(C)s2)n1,0.6,6.1,0.6,0.7
Oc1ccc2ccccc2c1/C=N/Nc1nnc(-c2ncc[nH]2)c2ccccc12,-1.5,79.5*,2.2,-0.3
CC(C)(C)c1ccc(OCCCNCc2ccccc2)cc1,-0.7,94.7*,-0.8,-1.3
Cc1cc(Cl)cc(Cl)c1OCCOc1cccc2cccnc12,5.0,68.3,-0.9,0.3
O=C1COc2ccc(N3C(=O)C=CC3=O)cc2N1,-0.5,95.2*,-5.3,0.6
O=S(=O)(c1ccccc1)N1CCN(C(=S)Nc2ccc(F)cc2)CC1,-0.5,7.9,-2.6,1.0
CCOC1(OCC)C(c2ccc(N)cc2)C(C#N)(C#N)C1(OCC)OCC (stereo not drawn),0.0,87.6*,0.1,0.1
Cn1ncc([N+](=O)[O-])c1C(=O)Nc1ccccc1Cl,-1.5,nt,-3.5,0.3
COc1ccc(NS(=O)(=O)c2ccc(N3CCCC3=O)cc2)cn1,-0.9,3.2,-2.1,-0.2
O=C(Nc1nc(-c2ccccc2)cs1)C1CCCCN1S(=O)(=O)c1ccc(Cl)cc1 (stereo not drawn),-0.1,70.3*,6.7,-1.7
COc1ccccc1-c1cc(C(F)(F)F)nc(S(=O)(=O)CCCC(=O)O)n1,-1.6,-33.5,-3.7,-0.4
Cc1ccc(C)c(NC(=O)CSc2nnc(CNC(=O)c3ccco3)n2C)c1,0.4,nt,0.3,-0.7
COc1cccc(N2CCN(c3ncnc4c3cnn4-c3ccc(C)cc3C)CC2)c1,-6.6,98.4*,-9.3,0.2
CCc1nnc(NC(=O)CCC(=O)NCc2ccc(OC)cc2)s1,-0.6,-6.8,1.4,1.4
Cc1ccc(S(=O)(=O)NC(CC(=O)n2nc(C)cc2C)c2ccccc2)cc1 (stereo not drawn),0.8,80.4*,0.7,0.0
